Measured values: ChEMBL document CHEMBL4616694, “Selective Covalent Targeting of Mutated EGFR(T790M) with Chlorofluoroacetamide-Pyrimidines” (ACS Med Chem Lett, 2020)
Calls of active or inactive are those of the source. No cut-off for these calls is given here.

Key:
[1] = system: NCI-H1975; test: Antiproliferative activity against human NCI-H1975 cells harboring EGFR L858R/T790M mutant assessed as reduction in cell viability measured after 72 hrs by WST assay; assay type: functional, cell-based; conditions: NCI-H1975, 72 h
[2] = system: NCI-H292; test: Antiproliferative activity against human NCI-H292 cells expressing wild type EGFR assessed as reduction in cell viability measured after 72 hrs by WST assay; assay type: functional, cell-based; conditions: NCI-H292, 72 h
[3] = Selectivity index, ratio of IC50 for human NCI-H292 cells expressing wild type EGFR assessed as reduction in cell viability measured after 72 hrs by MTT assay to IC50 for human NCI-H1975 cells harboring EGFR L858R/T790M mutant assessed as reduction in cell viability measured after 72 hrs by MTT assay; assay type: functional
[4] = system: Epidermal growth factor receptor (Homo sapiens), P00533 [L858R,T790M]; test: Binding affinity to EGFR L858R/T790M mutant expressed in human H1975 cells assessed as protein labeling at 1 uM measured after 1 hr by pull down based Western blot analysis
[5] = molecular target: Epidermal growth factor receptor (Homo sapiens) (UniProt P00533); test: Competitive binding affinity to EGFR in human H1975 cells assessed as protein labeling at 1 uM pretreated with compound followed by subsequent addition of copper-catalyzed azide-alkyne cyclo with rhodamine azide by in-gel fluorescence assay; assay type: cell-based; conditions: TDE = time-dependent effect
In short: (§1)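 H1975 cells were labeled over time with 1 µM alkyne probe, with incubations extending to 10 h. Labeled proteins were conjugated to rhodamine-azide by copper-catalyzed azide-alkyne cycloaddition and read by in-gel fluorescence.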

[6] = molecular target: Epidermal growth factor receptor (Homo sapiens) (UniProt P00533); test: Binding affinity to wild type EGFR expressed in human H292 cells assessed as protein labeling at 1 uM measured after 1 hr by pull down based Western blot analysis
[7] = system: Epidermal growth factor receptor (Homo sapiens), P00533 [L858R,T790M]; test: Competitive binding affinity to EGFR L858R/T790M mutant expressed in human H1975 cells assessed as SILAC ratio at 5 uM measured after 2 hrs by MS analysis; assay type: cell-based
In short: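 SILAC mass spectrometry in isotopically labeled H1975 cells treated with the probe at 5 µM for 2 h at 37 °C, followed by streptavidin enrichment. Reported values are log2 median SILAC ratios (probe/DMSO or probe/probe) from triplicate MS analyses of a single enriched sample.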

[8] = molecular target: Epidermal growth factor receptor (Homo sapiens) (UniProt P00533); test: (§2) Competitive binding affinity to EGFR in human H1975 cells assessed as protein labeling pretreated with compound followed by subsequent addition of copper-catalyzed azide-alkyne cyclo with rhodamine azide measured after 1 hr by in-gel fluorescence assay; assay type: cell-based
In short: (§3)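 H1975 cells were incubated with the alkyne CFA probe for 1 h at 37 °C. Labeled proteins were clicked to rhodamine-azide by CuAAC and resolved by in-gel fluorescence, with EGFR taken as the 175 kDa band. For competition, excess osimertinib was present. Labeling was also run across probe concentrations, including 1–10 µM.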

[9] = system: Epidermal growth factor receptor (Homo sapiens), P00533 [L858R,T790M]; test: (§4) Binding affinity to recombinant human EGFR L858R/T790M mutant kinase domain assessed as rapid covalent modification at 2 uM pretreated with compound followed by subsequent addition of copper-catalyzed azide-alkyne cyclo with rhodamine azide measured after 72 hrs by coomassie brilliant blue staining based in-gel fluorescence assay
[10] = system: Epidermal growth factor receptor (Homo sapiens), P00533 [L858R,T790M]; test: Inhibition of EGFR L858R/T790M mutant in human H1975 cells assessed as reduction in autophosphorylation at Y1068 residue at 10 nM by Western blot analysis; assay type: cell-based
In short: (§5)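 H1975 cells were treated at 10 nM, and EGFR Y1068 autophosphorylation was assessed by western blot. For irreversibility, compound was washed out of the culture medium and phospho-EGFR was examined for at least 8 h afterwards.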

[11] = Mean residence time in BALB/c mouse at 25 mg/kg, po administered as single dose measured at 2 hrs; assay type: ADME, organism-based; conditions: in vivo
In short: (§6)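 Mice received a single oral dose of 25 mg/kg. Plasma compound levels were followed over time, giving peak concentration with its time and mean residence time.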

[12] = system: Epidermal growth factor receptor (Homo sapiens), P00533 [L858R,T790M]; test: Irreversible inhibition of EGFR L858R/T790M mutant in human H1975 cells assessed as reduction in autophosphorylation at Y1068 residue at 10 nM measured after 8 hrs post compound washout by Western blot analysis; assay type: cell-based; in short: as §5
[13] = system: Epidermal growth factor receptor (Homo sapiens), P00533 [L858R,T790M]; test: as §4, with “fluorescent band formation” for “rapid covalent modification”
[14] = Half life of compound in phosphate buffer at pH 7.4 and 37 degree C under neutral aqueous condition in presence of excess glutathione; assay type: physicochemical; conditions: phosphate buffer with excess glutathione
In short: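 Compound was incubated with excess glutathione under neutral aqueous conditions (pH 7.4, 37 °C), and half-reaction time was determined from the time course.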

[15] = organism: Homo sapiens; test: Selectivity index, ratio of IC50 for wild type EGFR (unknown origin) to IC50 for human EGFR L858R/T790M mutant expressed in baculovirus infected insect cells
[16] = system: Epidermal growth factor receptor (Homo sapiens), P00533 [L858R,T790M]; test: as §4, with “compound-protein adduct formation” for “rapid covalent modification”
[17] = system: Epidermal growth factor receptor (Homo sapiens), P00533 [L858R,T790M]; test: Binding affinity to recombinant human EGFR L858R/T790M mutant kinase domain expressed in baculovirus infected insect cells assessed as covalent bond formation between protein Cys797 residue-compound by LC-MS/MS analysis
[18] = Cmax in BALB/c mouse at 25 mg/kg, po administered as single dose measured at 2 hrs; assay type: ADME, organism-based; design: dose 25 mg/kg, route oral; conditions: in vivo; in short: as §6
[19] = molecular target: Epidermal growth factor receptor (Homo sapiens) (UniProt P00533); test: Competitive binding affinity to wild type EGFR expressed in human H292 cells assessed as SILAC ratio at 5 uM measured after 2 hrs by MS analysis; assay type: cell-based
[20] = molecular target: Epidermal growth factor receptor (Homo sapiens) (UniProt P00533); test: Competitive binding affinity to wild type EGFR expressed in human HEK293 cells assessed as protein labeling at 1 uM pretreated with compound followed by subsequent addition of copper-catalyzed azide-alkyne cyclo with rhodamine azide by in-gel fluorescence assay; assay type: cell-based; conditions: TDE = time-dependent effect
[21] = system: Epidermal growth factor receptor (Homo sapiens), P00533 [L858R,T790M]; test: as §2, with “EGFR L858R/T790M mutant” for “EGFR”, “fluorescent band formation at 5 uM” for “protein labeling”, “hr in presence of osimertinib” for “hr”; assay type: cell-based; in short: as §3
[22] = molecular target: Epidermal growth factor receptor (Homo sapiens) (UniProt P00533); test: Competitive binding affinity to wild type EGFR expressed in human HEK293 cells assessed as protein labeling pretreated with compound followed by subsequent addition of copper-catalyzed azide-alkyne cyclo with rhodamine azide incubated for 2 hrs by in-gel fluorescence assay; assay type: cell-based
[23] = system: Epidermal growth factor receptor (Homo sapiens), P00533 [L858R,T790M]; test: as §2, with “EGFR L858R/T790M” for “EGFR”, “fluorescent band formation by measuring molecular weight at 5 uM” for “protein labeling”; assay type: cell-based; in short: as §3
[24] = molecular target: Epidermal growth factor receptor (Homo sapiens) (UniProt P00533); test: Competitive binding affinity to wild type EGFR expressed in human H292 cells assessed as protein labeling at 1 uM pretreated with compound followed by subsequent addition of copper-catalyzed azide-alkyne cyclo with rhodamine azide by in-gel fluorescence assay; assay type: cell-based; conditions: TDE = time-dependent effect
[25] = molecular target: Epidermal growth factor receptor (Homo sapiens) (UniProt P00533); test: Competitive binding affinity to wild type EGFR expressed in human H292 cells assessed as protein labeling pretreated with compound followed by subsequent addition of copper-catalyzed azide-alkyne cyclo with rhodamine azide incubated for 2 hrs by in-gel fluorescence assay; assay type: cell-based
[26] = molecular target: Epidermal growth factor receptor (Homo sapiens) (UniProt P00533); test: Competitive binding affinity to EGFR in human H1975 cells assessed as protein labeling at 1 uM pretreated with compound followed by subsequent addition of copper-catalyzed azide-alkyne cyclo with rhodamine azide incubated for 10 hrs by in-gel fluorescence assay; assay type: cell-based; in short: as §1
[27] = system: Epidermal growth factor receptor (Homo sapiens), P00533 [L858R,T790M]; test: as §4, with “stability of compound-protein adduct” for “rapid covalent modification”, “24” for “72”

## COc1cc(N(C)CCN(C)C)c(NC(=O)C(F)Cl)cc1Nc1ncc(Cl)c(-c2c[nH]c3ccccc23)n1 (centres undefined)
[1]
  IC50: 0.05 µM

## COc1cc(N(C)CCN(C)C)c(NC(=O)[C@H](C)NC(C)=O)cc1Nc1ncc(C(F)(F)F)c(-c2c[nH]c3ccccc23)n1
[1]
  IC50: 0.46 µM
[2]
  IC50: 3.59 µM
[3]
  Ratio IC50: 7.8

## COc1cc(N(C)CCN(C)C)c(NC(=O)[C@@H]2C[C@@H](O)CN2C(=O)C(F)Cl)cc1Nc1ncc(Cl)c(-c2c[nH]c3ccccc23)n1 (some centres undefined)
[1]
  IC50: 0.15 µM

## COc1cc(N(C)CCN(C)C)c(NC(=O)[C@H](CC(C)C)NC(=O)C(F)Cl)cc1Nc1ncc(Cl)c(-c2c[nH]c3ccccc23)n1 (some centres undefined)
[1]
  IC50: 0.052 µM

## COc1cc(N(C)CCN(C)C)c(NC(=O)C(F)Cl)cc1Nc1ncc(C(F)(F)F)c(-c2c[nH]c3ccccc23)n1 (centres undefined)
[1]
  IC50: 0.033 µM
[2]
  IC50: 0.57 µM
[3]
  Ratio IC50: 17.3

## COc1cc(N(C)CCN(C)C)c(NC(=O)[C@H](C)NC(=O)C(F)Cl)cc1Nc1ncc(Cl)c(-c2c[nH]c3ccccc23)n1 (some centres undefined)
[1]
  IC50: 0.031 µM
[2]
  IC50: 0.71 µM
[3]
  Ratio IC50: 22.9

## C#CCCN(C)CCN(C)c1cc(OC)c(Nc2nccc(-c3cn(C)c4ccccc34)n2)cc1NC(=O)C=C
[1]
  IC50: 0.072 µM
[4]
  Activity: Active
[5]
  Activity: Tde
[6]
  Activity: Active
[7]
  log(ratio): -0.059
[8]
  Activity: Dose-dependent effect
[9]
  Activity: Active

## C=CC(=O)Nc1cc(Nc2nccc(-c3cn(C)c4ccccc34)n2)c(OC)cc1N(C)CCN(C)C [OSIMERTINIB]
[1]
  IC50: […]
[2]
  IC50: 0.22 µM
[3]
  Ratio IC50: […]

## COc1cc(N(C)CCN(C)C)c(NC(=O)[C@@H]2CCCN2C(=O)C(F)Cl)cc1Nc1ncc(Cl)c(-c2c[nH]c3ccccc23)n1 (some centres undefined)
[1]
  IC50: 0.056 µM

## COc1cc(N(C)CCN(C)C)c(NC(=O)[C@H](C)NC(=O)C(F)Cl)cc1Nc1ncc(C(F)(F)F)c(-c2c[nH]c3ccccc23)n1 (some centres undefined)
[1]
  IC50: 0.015 µM
[10]
  inhibition: Active
[11]
  MRT: 8.9 h
[12]
  inhibition: Active
[13]
  Activity: Active
[2]
  IC50: 1.37 µM
[14]
  half-life: 49.4 h
[15]
  Ratio IC50: 44.7
[16]
  Activity: Active
[3]
  Ratio IC50: 91.3
[17]
  Activity: Active
[18]
  Cmax: 510 nM

## CNC(=O)[C@H](CSC(F)C(=O)N[C@@H](C)C(=O)Nc1cc(Nc2ncc(C(F)(F)F)c(-c3c[nH]c4ccccc34)n2)c(OC)cc1N(C)CCN(C)C)NC(C)=O (some centres undefined)
[14]
  half-life: 11.2 h

## COc1cc(N(C)CCN(C)C)c(NC(=O)[C@H](CO)NC(=O)C(F)Cl)cc1Nc1ncc(Cl)c(-c2c[nH]c3ccccc23)n1 (some centres undefined)
[1]
  IC50: 0.32 µM

## C#CCCN(C)CCN(C)c1cc(OC)c(Nc2ncc(C(F)(F)F)c(-c3c[nH]c4ccccc34)n2)cc1NC(=O)[C@H](C)NC(=O)C(F)Cl (some centres undefined)
[1]
  IC50: 0.051 µM
[4]
  Activity: Active
[19]
  log(ratio): 3.2
[5]
  Activity: Tde
[20]
  Activity: Tde
[21]
  Activity: inactive
[6]
  Activity: Active
[22]
  Activity: Dose-dependent effect
[23]
  Activity: 175 kDa
[24]
  Activity: Tde
[8]
  Activity: Dose-dependent effect
[25]
  Activity: Dose-dependent effect
[26]
  Activity: Active
[27]
  Activity: Active

## COc1cc(N(C)CCN(C)C)c(NC(=O)[C@@H](C)NC(=O)C(F)Cl)cc1Nc1ncc(Cl)c(-c2c[nH]c3ccccc23)n1 (some centres undefined)
[1]
  IC50: 0.44 µM

## COc1cc(N(C)CCN(C)C)c(NC(=O)CNC(=O)C(F)Cl)cc1Nc1ncc(Cl)c(-c2c[nH]c3ccccc23)n1 (centres undefined)
[1]
  IC50: 0.13 µM

## COc1cc(N(C)CCN(C)C)c(NC(=O)[C@@H]2CCN2C(=O)C(F)Cl)cc1Nc1ncc(Cl)c(-c2c[nH]c3ccccc23)n1 (some centres undefined)
[1]
  IC50: 0.38 µM
